Results from paper PMC9263996 (iScience, 2022).

Legend:
[1] = target: T1, MaltOBP24 (Monochamus alternatus, UniProt A0A1I9HZN3); assay: Competitive fluorescence-binding assay with 1-NPN probe, recombinant MaltOBP24; settings: MaltOBP24 Ki (dissociation constant), 1-NPN competition, mean ± SEM
T1 sequence (A0A1I9HZN3 1-169): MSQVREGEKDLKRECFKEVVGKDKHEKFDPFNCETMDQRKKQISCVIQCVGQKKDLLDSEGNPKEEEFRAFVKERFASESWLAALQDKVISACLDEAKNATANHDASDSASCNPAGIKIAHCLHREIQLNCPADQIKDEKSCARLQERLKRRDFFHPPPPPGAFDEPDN

[2] = target: T2, DhelOBP10 (Dastarcus helophoroides, UniProt A0A1I9HZP4); assay: Competitive fluorescence-binding assay with 1-NPN probe, recombinant DhelOBP10; settings: for Ki: DhelOBP10 Ki (dissociation constant), 1-NPN competition, mean ± SEM
T2 sequence (A0A1I9HZP4 20-220): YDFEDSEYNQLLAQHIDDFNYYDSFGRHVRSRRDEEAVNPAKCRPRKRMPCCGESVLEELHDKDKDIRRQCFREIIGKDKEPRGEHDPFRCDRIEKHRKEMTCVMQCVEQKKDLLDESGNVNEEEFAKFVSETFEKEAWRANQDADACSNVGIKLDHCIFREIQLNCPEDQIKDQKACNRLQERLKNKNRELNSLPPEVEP
Outline: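 Recombinant signal-peptide-free DhelOBP10 from E. coli (pET-32b; 1 mM IPTG induction, 12 h at 16°C), dialysed into Tris pH 7.4 or 5.0. […] Ligands (1 mM methanol stock) were added to 0–20 μM; Ki = IC50/(1+[1-NPN]/K1-NPN). Mean ± SEM.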

[3] = test system: MaltOBP24; assay: Fluorescence-quenching spectra assay, MaltOBP24; type: binding, Monochamus alternatus; settings: for quenching mechanism of the interaction with MaltOBP24: change of Ksv with temperature 289–298 K, neutral pH
[4] = target: T2, DhelOBP10; assay: Fluorescence-quenching spectra assay, DhelOBP10; type: binding; settings: for ΔS (entropy change): DhelOBP10, pH 7.4; for ΔH (enthalpy change): DhelOBP10, pH 7.4, 289 and 298 K; for Kd: Ka (apparent association constant); for quenching mechanism of the interaction with DhelOBP10: change of Ksv with temperature 289–298 K, neutral pH
Outline: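 Intrinsic fluorescence of 2 μM recombinant DhelOBP10 in 30 mM Tris-HCl (pH 7.4 or 5.0): excitation 289 nm, slits 15/10 nm, scan 300–500 nm. Ligand aliquots came from 1 mM stock, at 289 and 298 K. Ksv and Kq were taken from Stern–Volmer fits, Ka and n from double-log plots, and ΔG, ΔH, ΔS from thermodynamic equations to assign binding force.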

[5] = test system: M. alternatus adults; assay: Y-tube olfactometer binary choice assay, M. alternatus adults; type: in vivo, Monochamus alternatus; settings: untreated adults, in words
Outline: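 Field-collected adults kept singly at 25°C on fresh pine twigs. RNAi: 1 μg dsMaltOBP24 or dsGFP injected into the frons of 4-day-old adults under CO₂ narcosis, with non-injected controls, and tested 4 days later. Y-tube with 40 cm stem, 30 cm arms at 60°, airflow 300 mL/min. Odour was 10 µL of 100-fold paraffin-oil dilution versus paraffin oil. Insects had 5 min; ≥30 per sex, each tested once; Chi-square.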

[6] = test system: D. helophoroides adults; assay: Y-tube olfactometer binary choice assay, D. helophoroides adults; type: in vivo, Dastarcus helophoroides; settings: for attraction to D. helophoroides after silencing DhelOBP10: RNAi, compared with non-injected and dsGFP controls; for behavioral response of D. helophoroides adults in Y-tube: untreated adults, in words
Outline: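 Adults reared at 25°C on an artificial diet. RNAi: 4-day-old adults given 300 ng dsDhelOBP10 or dsGFP into the frons, with non-injected controls, and tested 4 days later. Y-tube with 15 cm stem, 12 cm arms at 75°, airflow 300 mL/min per arm. Odour was 10 µL of 100-fold paraffin-oil dilution on filter paper versus paraffin oil. Insects had 5 min; arms swapped; ≥60 insects (30 per sex), each tested once; Chi-square.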

[7] = test system: SaveOBP3; settings: fluorescence-binding assays; ref Vandermoten et al., 2011; cited from earlier work
[8] = test system: EbalOBP3; settings: fluorescence-binding assays; ref Vandermoten et al., 2011; cited from earlier work

Ki ([1]; pH5.0)	Ki ([1]; pH7.4)	Ki ([2]; pH5.0)	Ki ([2]; pH7.4)	ΔS (entropy change) [4]	Kq (bimolecular quenching constant) ([4]; DhelOBP10, pH 7.4, 289 K)	Ksv (quenching constant) ([4]; DhelOBP10, pH 7.4, 289 K)	n (number of binding sites) ([4]; DhelOBP10, pH 7.4, 289 K)	ΔG (free energy change) ([4]; DhelOBP10, pH 7.4, 289 K)	ΔH (enthalpy change) [4]	Kq (bimolecular quenching constant) ([4]; DhelOBP10, pH 7.4, 298 K)	Ksv (quenching constant) ([4]; DhelOBP10, pH 7.4, 298 K)	n (number of binding sites) ([4]; DhelOBP10, pH 7.4, 298 K)	ΔG (free energy change) ([4]; DhelOBP10, pH 7.4, 298 K)	quenching mechanism of the interaction with DhelOBP10 [4]	SMILES	quenching mechanism of the interaction with MaltOBP24 [3]	behavioral response of M. alternatus adults in Y-tube [5]	attraction to D. helophoroides after silencing DhelOBP10 [6]	behavioral response of D. helophoroides adults in Y-tube [6]	further results
23.5 ± 2.33 µM	3.31 ± 0.68 µM	13.9 ± 2.91 µM	14.5 ± 2.61 µM	42.1 J/(mol·K)	3.524e+11 M⁻¹ s⁻¹	3,524 ± 122.4 L·mol^−1	0.9999 ± 0.0605	−19,760.09 J·mol^−1	−7,595.91 J·mol^−1	2.97e+11 M⁻¹ s⁻¹	2,970 ± 15.32 L·mol^−1	0.9088 ± 0.0218	−17,960.72 J·mol^−1	static quenching	CC1=CCC2C(C1)C2(C)C (centres unmarked) [3-carene]	static quenching	did not affect their behavior	significantly lower attraction index	significant preference	Ka (apparent association constant) ([3]; MaltOBP24, pH 7.4, 289 K): 9,394,307.39 L·mol^−1; Kq (bimolecular quenching constant) ([3]; MaltOBP24, pH 7.4, 289 K): 2.4156e+12 M⁻¹ s⁻¹; Ksv (quenching constant) ([3]; MaltOBP24, pH 7.4, 289 K): 24,156 ± 442.5 L·mol^−1; Ka (apparent association constant) ([3]; MaltOBP24, pH 7.4, 298 K): 3,347,243.70 L·mol^−1; Kq (bimolecular quenching constant) ([3]; MaltOBP24, pH 7.4, 298 K): 1.8949e+12 M⁻¹ s⁻¹; Ksv (quenching constant) ([3]; MaltOBP24, pH 7.4, 298 K): 18,949 ± 876.5 L·mol^−1; Kd ([4]; DhelOBP10, pH 7.4, 289 K): 268 µM; Kd ([4]; DhelOBP10, pH 7.4, 298 K): 711 µM; main acting force between ligand and DhelOBP10 ([4]; from signs of ΔH and ΔS): electrostatic force
–	–	–	–	–	–	–	–	–	–	–	–	–	–	dynamic quenching	CC1=CC[C@@H]2[C@@H]3[C@H]1[C@@]2(C)CCCC3(C)C [(+)-α-longipinene]	–	–	–	–	–
–	–	–	–	–	–	–	–	–	–	–	–	–	–	–	C=CC(=C)CC/C=C(\C)CCC=C(C)C [(E)-β-farnesene]	–	–	–	–	affinity with SaveOBP3 [7]: high affinity; affinity with EbalOBP3 [8]: high affinity
38.5 ± 3.44 µM	24.2 ± 1.94 µM	3.65 ± 0.34 µM	15.7 ± 1.26 µM	–	–	–	–	–	–	–	–	–	–	–	C=C1CC[C@H]2O[C@]2(C)CC[C@@H]2[C@@H]1CC2(C)C [(−)-caryophyllene oxide]	–	–	–	–	–
–	–	–	–	0.01114 kcal/mol	6.287e+11 M⁻¹ s⁻¹	6,287 ± 91.45 L·mol^−1	0.9715 ± 0.0292	−20,458.37 J·mol^−1	−6,986.94 J·mol^−1	4.016e+11 M⁻¹ s⁻¹	4,016 ± 108.1 L·mol^−1	0.9324 ± 0.0422	−18,738.30 J·mol^−1	static quenching	C=C(C)[C@H]1CC=C(C)CC1 [R-(+)-limonene]	dynamic quenching	did not affect their behavior	not altered	significant preference	ligand-binding affinity with DhelOBP10 (class) ([2]; fluorescence binding combined with quenching): high (high if the Ki values <20 μM); Ka (apparent association constant) ([4]; DhelOBP10, pH 7.4, 289 K): 4,986.95 L·mol^−1; Ka (apparent association constant) ([4]; DhelOBP10, pH 7.4, 298 K): 1,925.95 L·mol^−1
